Assay results from ChEMBL document CHEMBL3779801, “Discovery of the Selective CYP17A1 Lyase Inhibitor BMS-351 for the Treatment of Prostate Cancer” (ACS Med Chem Lett, 2016).

Experiments:
Cytochrome P450 1A2 = molecular target: T1, Cytochrome P450 1A2 (Homo sapiens, UniProt P05177); test: Inhibition of CYP1A2 (unknown origin); format: ADME
T1 sequence (P05177 whole entry): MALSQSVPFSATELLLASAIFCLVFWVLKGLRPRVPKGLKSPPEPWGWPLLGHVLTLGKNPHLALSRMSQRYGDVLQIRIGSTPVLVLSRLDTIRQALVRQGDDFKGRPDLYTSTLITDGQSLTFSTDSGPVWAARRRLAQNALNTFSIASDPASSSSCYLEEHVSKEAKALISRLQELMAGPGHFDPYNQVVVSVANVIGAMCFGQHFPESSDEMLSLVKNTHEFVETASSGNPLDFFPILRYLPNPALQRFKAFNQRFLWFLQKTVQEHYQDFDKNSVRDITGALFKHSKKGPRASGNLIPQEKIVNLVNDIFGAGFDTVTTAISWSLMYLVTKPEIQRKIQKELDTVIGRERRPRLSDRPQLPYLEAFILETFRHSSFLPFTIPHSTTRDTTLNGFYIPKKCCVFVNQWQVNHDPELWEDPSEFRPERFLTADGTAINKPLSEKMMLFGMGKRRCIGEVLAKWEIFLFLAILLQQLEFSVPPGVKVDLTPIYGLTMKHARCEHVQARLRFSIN

[1] = Cmax in cynomolgus monkey plasma at 4 mg/kg, po after 0.25 to 45 hrs by LC-MS/MS analysis; format: ADME, organism-based, Macaca fascicularis; parameters: dose 4 mg/kg, route oral
In short: (§1)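 Cynomolgus monkeys were dosed orally from a solution formulation. Plasma parameters are given as mean ± standard deviation.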

[2] = Clearance in cynomolgus monkey plasma at 2 mg/kg, iv by LC-MS/MS analysis; format: ADME, organism-based, Macaca fascicularis
In short: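 Cynomolgus monkeys were dosed intravenously. Plasma parameters are given as mean ± standard deviation.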

Steroid 21-hydroxylase = molecular target: T2, Steroid 21-hydroxylase (Homo sapiens, UniProt P08686); test: Inhibition of CYP21A2 in human H295R cells using hydroxy progesterone as substrate incubated for 120 mins by LC-MS method; format: ADME, cell-based
T2 sequence (P08686 whole entry): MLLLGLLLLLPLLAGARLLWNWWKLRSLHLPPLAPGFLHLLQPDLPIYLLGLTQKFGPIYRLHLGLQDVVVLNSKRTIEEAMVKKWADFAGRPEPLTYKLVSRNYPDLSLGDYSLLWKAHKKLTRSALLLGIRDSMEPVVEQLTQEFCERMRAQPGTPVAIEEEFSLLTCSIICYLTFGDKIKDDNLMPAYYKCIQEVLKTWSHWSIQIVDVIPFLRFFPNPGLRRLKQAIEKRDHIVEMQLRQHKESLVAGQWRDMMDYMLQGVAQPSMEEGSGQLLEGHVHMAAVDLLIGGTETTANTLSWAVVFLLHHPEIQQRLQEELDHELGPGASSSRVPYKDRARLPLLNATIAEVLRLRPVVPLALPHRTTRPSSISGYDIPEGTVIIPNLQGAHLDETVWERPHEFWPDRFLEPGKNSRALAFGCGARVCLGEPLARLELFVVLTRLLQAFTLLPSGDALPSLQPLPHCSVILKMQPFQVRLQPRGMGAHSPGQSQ

[3] = molecular target: T3, Steroid 17-alpha-hydroxylase/17,20 lyase (Homo sapiens, UniProt P05093); test: Selectivity ratio of human CYP17A1 hydroxylase activity expressed in Escherichia coli using pregnenolone substrate to human CYP17A1 lyase activity expressed in HEK293 cell microsomes using [3H]-hydroxypregnenolone substrate
T3 sequence (P05093 whole entry): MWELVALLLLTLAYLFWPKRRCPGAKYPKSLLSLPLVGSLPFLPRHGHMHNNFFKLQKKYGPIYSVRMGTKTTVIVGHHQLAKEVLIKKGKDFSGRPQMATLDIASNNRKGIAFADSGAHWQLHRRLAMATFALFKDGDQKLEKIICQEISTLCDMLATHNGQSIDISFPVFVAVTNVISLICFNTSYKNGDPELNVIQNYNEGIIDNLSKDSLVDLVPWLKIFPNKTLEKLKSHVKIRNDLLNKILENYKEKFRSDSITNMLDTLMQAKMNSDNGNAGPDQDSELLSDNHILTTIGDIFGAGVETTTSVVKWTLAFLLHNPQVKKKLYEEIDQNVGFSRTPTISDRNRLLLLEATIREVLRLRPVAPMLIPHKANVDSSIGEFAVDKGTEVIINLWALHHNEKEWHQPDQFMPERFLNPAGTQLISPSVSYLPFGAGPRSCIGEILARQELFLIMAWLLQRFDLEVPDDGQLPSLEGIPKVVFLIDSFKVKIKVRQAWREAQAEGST
In short: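 Hydroxylase and lyase activities were run with different enzyme preparations, so the hydroxylase/lyase ratios are estimates.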

[4] = Metabolic stability in cynomolgus monkey liver microsomes assessed as parent compound remaining at 0.5 uM incubated for 10 mins; format: ADME, Macaca fascicularis; details: read-out: Stability
In short: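 Compound at 0.5 μM was incubated with human, mouse or cynomolgus liver microsomes for 10 min.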

[5] = Oral bioavailability in cynomolgus monkey plasma at 4 mg/kg after 0.25 to 45 hrs by LC-MS/MS analysis; format: ADME, organism-based, Macaca fascicularis
In short: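 Oral bioavailability in cynomolgus monkey came from oral dosing of a solution formulation combined with a separate 2 mg/kg iv dose. Values are mean ± standard deviation.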

[6] = Tmax in cynomolgus monkey plasma at 4 mg/kg, po after 0.25 to 45 hrs by LC-MS/MS analysis; format: ADME, organism-based, Macaca fascicularis; in short: as §1
[7] = molecular target: T4, Cytochrome P450 11B1, mitochondrial (Homo sapiens, UniProt P15538); test: Inhibition of CYP11B1 in human H295R cells using deoxycorticosterone as substrate incubated for 48 hrs by LC-MS method; format: ADME, cell-based
T4 sequence (P15538 whole entry): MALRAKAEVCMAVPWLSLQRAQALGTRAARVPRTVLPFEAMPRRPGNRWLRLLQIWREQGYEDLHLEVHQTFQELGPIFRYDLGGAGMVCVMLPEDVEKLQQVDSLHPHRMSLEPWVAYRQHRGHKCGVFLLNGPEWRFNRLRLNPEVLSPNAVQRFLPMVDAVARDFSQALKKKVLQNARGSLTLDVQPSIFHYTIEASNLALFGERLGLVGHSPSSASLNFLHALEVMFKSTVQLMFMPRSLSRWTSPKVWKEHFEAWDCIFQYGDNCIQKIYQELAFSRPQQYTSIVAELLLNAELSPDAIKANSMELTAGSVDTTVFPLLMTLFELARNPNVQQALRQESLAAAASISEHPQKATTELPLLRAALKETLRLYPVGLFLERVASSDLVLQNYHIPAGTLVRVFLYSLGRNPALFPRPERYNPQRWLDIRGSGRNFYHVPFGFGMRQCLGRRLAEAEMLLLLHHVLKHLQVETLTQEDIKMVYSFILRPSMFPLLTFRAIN

Cynomolgus monkey [8] = test: Effect on progesterone level in one day castrated cynomolgus monkey assessed as baseline level at 1.5 mg/kg, po bid for 24 hrs by radiometric immunoassay; format: ADME, organism-based, Macaca fascicularis; details: in vivo
Cynomolgus monkey [9] = test: Ratio of Cmax to Cmean in cynomolgus monkey plasma at 4 mg/kg, po after 0.25 to 45 hrs by LC-MS/MS analysis; format: ADME, organism-based, Macaca fascicularis; details: in vivo

IC50 (Cytochrome P450 1A2): 9 µM
Cmax [1]: 3000 nM
clearance [2]: 19 mL/min/kg
IC50 (Steroid 21-hydroxylase): > 7.5 µM
remaining at 10 min, 0.5 µM [4]: 83%
bioavailability [5]: 97%
Tmax [6]: 1.3 h
IC50 [7]: > 7.5 µM
Ratio (Cynomolgus monkey [9]): 16
Compound: Cc1ccncc1-c1cccc2c1ncn2CC(F)(F)F
Selectivity ratio [3]: 10
Activity (Cynomolgus monkey [8]): Non-toxic
